Measured values reported in PMC2917810 (Chemical biology & drug design, 2008).
pIC50: −log10 of the molar value. Read-outs that look alike come from different tables or passages of the source. Positions of bridges follow the written chain, without caps; N, C: chain ends. Residues, ends and D or L forms follow the SMILES beside them.

Tests used:
RGS4Δ51N = target: T1, RGS4Δ51N (Homo sapiens, UniProt P49798); assay: Single turnover RGS-stimulated Gαo GTPase; assay type: biochemical; settings: for inhibition of RGS4 activity (rate of RGS stimulated Gαo GTP hydrolysis): purified proteins, mean ± S.E.M., n ≥3, SEM; for activity on RGS4 GAP activity: single turnover GAP assay, RGS4Δ51N 75–125 nM
T1 sequence (P49798 52-205 limits assumed): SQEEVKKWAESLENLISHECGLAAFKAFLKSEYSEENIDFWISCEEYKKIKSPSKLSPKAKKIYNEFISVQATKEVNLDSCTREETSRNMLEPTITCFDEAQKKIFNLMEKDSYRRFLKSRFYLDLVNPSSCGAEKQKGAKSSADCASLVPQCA
Summary of the method: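 Single-turnover GTP hydrolysis by purified rat His6-Gαo with γ[32P]GTP, stimulated by human MBP-His6-RGS4Δ51N (75–125 nM). Soluble disulfide-cyclized peptides (≥95% pure) were tested at 50 μM, or lower where solubility limited. Rates came from time courses, reported as percent decrease in the RGS-stimulated rate; IC50 estimated from these single-concentration inhibitions. Mean ± S.E.M., n ≥3; t-test.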

[1] = Solubility and aggregation of soluble peptides; assay type: physicochemical
RGS16 = assay: Single turnover GAP assay, RGS16; assay type: biochemical, human; settings: RGS16 1.5 μM
Summary of the method: (§1)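 Single-turnover GTP hydrolysis by purified rat His6-Gαo with γ[32P]GTP, with or without RGS. The RGS proteins were human MBP-His6 constructs, purified on amylose then Ni-NTA: full-length RGS16 at 1.5 μM, RGS19Δ11C at 200 nM, and the RGS7 RGS domain (nucleotides 915–1359) at 500 nM. Test peptides were soluble, cyclized, and ≥95% pure.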

RGS7box = assay: Single turnover GAP assay, RGS7; assay type: biochemical, human; settings: RGS7box 500 nM
Summary of the method: as §1

RGS4 [2] = settings: cited from earlier work
RGS4 [3] = settings: membrane based steady state GTPase assay; cited from earlier work
RGS4Δ51N-Alexa Fluor 532 = assay: FACScan flow cytometry binding of bead-bound peptides; set-up: species or system human; settings: peptides on beads, 25 nM RGS4Δ51N-Alexa Fluor 532
Summary of the method: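 Hit peptides resynthesized and disulfide-cyclized on 20 μm TentaGel beads; about 5 × 10^3 beads per sample (at most 5 nmoles peptide) washed, then incubated with RGS4Δ51N-Alexa Fluor 532 for at least 15 min at room temperature, protected from light. FACScan gated on acetylated TentaGel control beads, no compensation; their signal subtracted as background. Duplicates; one-way ANOVA with Bonferroni post-test.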

## 1nd: free N-terminal, disulfide bridged version of hit 1 (H-YNCQGECE-NH2; disulfide 3-7; SMILES NC(=O)CC[C@@H]1NC(=O)[C@@H](NC(=O)[C@H](CC(N)=O)NC(=O)[C@@H](N)Cc2ccc(O)cc2)CSSC[C@@H](C(=O)N[C@@H](CCC(=O)O)C(N)=O)NC(=O)[C@H](CCC(=O)O)NC(=O)CNC1=O)
RGS4Δ51N; 50 μM peptide in solution
  inhibition of RGS4 activity (rate of RGS stimulated Gαo GTP hydrolysis): 33 ± 15%

## 2al: acetylated linear version of peptide 2 (Ac-GTCFGTCW-NH2; cysteine pairing not given here)
RGS4Δ51N
  activity on RGS4 GAP activity: inactive

## 2nl: free N-terminal linear version of peptide 2 (H-GTCFGTCW-NH2; cysteine pairing not given here)
RGS4Δ51N
  activity on RGS4 GAP activity: inactive

## 4nd: free N-terminal, disulfide bridged version of hit 4 (H-KVCMGGCT-NH2; disulfide 3-7; SMILES CSCC[C@@H]1NC(=O)[C@@H](NC(=O)[C@@H](NC(=O)[C@@H](N)CCCCN)C(C)C)CSSC[C@@H](C(=O)N[C@H](C(N)=O)[C@@H](C)O)NC(=O)CNC(=O)CNC1=O)
RGS4Δ51N; 50 μM peptide in solution
  inhibition of RGS4 activity (rate of RGS stimulated Gαo GTP hydrolysis): 33 ± 16%

## 14nd: free N-terminal, disulfide bridged version of hit 14 (H-KHCYGFCK-NH2; disulfide 3-7; SMILES NCCCC[C@H](NC(=O)[C@@H]1CSSC[C@H](NC(=O)[C@H](Cc2c[nH]cn2)NC(=O)[C@@H](N)CCCCN)C(=O)N[C@@H](Cc2ccc(O)cc2)C(=O)NCC(=O)N[C@@H](Cc2ccccc2)C(=O)N1)C(N)=O)
[1]; could not be tested at 50 μM in GAP assay, solubility verified by HPLC
  solubility: limited by solubility

## CC(=O)NCC(=O)N[C@H](C(=O)N[C@H]1CSSC[C@@H](C(=O)N[C@@H](Cc2c[nH]c3ccccc23)C(N)=O)NC(=O)[C@H]([C@@H](C)O)NC(=O)CNC(=O)[C@H](Cc2ccccc2)NC1=O)[C@@H](C)O [2ad, Ac-Gly-Thr-c[Cys-Phe-Gly-Thr-Cys]-Trp-NH2, S-S] (Ac-GTCFGTCW-NH2; disulfide 3-7)
RGS4Δ51N
  pIC50: ~4.30
RGS4Δ51N; 25 μM peptide (limited by solubility)
  inhibition of RGS4 activity (rate of RGS stimulated Gαo GTP hydrolysis): 30 ± 12%
RGS16
  activity against RGS16: inactive
[1]
  solubility: limited by solubility
RGS7box
  activity against RGS7: inactive

## C[C@@H](O)[C@@H]1NC(=O)CNC(=O)[C@H](Cc2ccccc2)NC(=O)[C@@H](NC(=O)[C@@H](NC(=O)CN)[C@@H](C)O)CSSC[C@@H](C(=O)N[C@@H](Cc2c[nH]c3ccccc23)C(N)=O)NC1=O [2nd, Gly-Thr-c[Cys-Phe-Gly-Thr-Cys]-Trp-NH2, S-S] (H-GTCFGTCW-NH2; disulfide 3-7)
RGS4Δ51N
  pIC50: ~4.30
RGS4Δ51N; 50 μM peptide in solution
  inhibition of RGS4 activity (rate of RGS stimulated Gαo GTP hydrolysis): 48 ± 7%
RGS16
  activity against RGS16: inactive
RGS7box
  activity against RGS7: inactive

## Ac-Val-Lys-[Cys-Thr-Gly-Phe-Cys]-Glu-NH2, S-S (disulfide) [peptide 20 in Roof et al]
RGS4 [2]; at 100 μM
  inhibited RGS4 GAP activity: ~40%

## Ac-Val-Lys-c[Cys-Thr-Gly-Ile-Cys]-Glu-NH2, S-S (disulfide) [YJ34, reference compound]
[1]
  solubility: limited by solubility
RGS4 [3]
  pIC50: 4.59

## Ac-Val-Lys-c[Cys-Thr-Ser-Ile-Cys]-Glu-NH2, S-S (disulfide) [BR2]
RGS4 [2]
  activity as RGS4 inhibitor: inactive

## KLc[CHGYC]H-NH2, S-S (disulfide) [compound 11]
[1]; not evaluated in GAP assay for this reason
  aggregation: signs of aggregation

## KVc[CMGGC]T-NH2, S-S (disulfide) [compound 4]
RGS4Δ51N
  activity on RGS4 GAP activity: little effect
RGS4Δ51N-Alexa Fluor 532
  binding to RGS4Δ51N in FACScan assay: bound RGS4 so well
